Assay results published in ChEMBL document CHEMBL4390653, “Potential anti-herpes and cytotoxic action of novel semisynthetic digitoxigenin-derivatives” (Eur J Med Chem, 2019).

Legend:
LNCaP = assay: Cytotoxicity against human LNCAP cells assessed as inhibition of cell viability after 48 hrs by SRB assay; format: functional, cell-based
Outline: (§1)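 Cells seeded at 2.5 × 10^4 per well and exposed to a concentration range for 48 h, then SRB total-protein stain. PC3 grown in phenol-red-free DMEM with 1% glutamine; LNCaP in phenol-red-free RPMI 1640 with glutamine and non-essential amino acids. HCT-8 and H460 in RPMI 1640. MRC-5 (plus glutamine and non-essential amino acids) and primary gingival fibroblasts in DMEM. All media had 10% FBS, 37 °C, 5% CO2. Paclitaxel was the reference. IC50 versus untreated controls by nonlinear regression, three independent experiments.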

HCT-8 = assay: Cytotoxicity against human HCT8 cells assessed as inhibition of cell viability after 48 hrs by SRB assay; format: functional, cell-based; conditions: HCT-8, 48 h; outline: as §1
[1] = (§2) Selectivity index, ratio of Cytotoxicity against African green monkey Vero cells assessed as reduction in cell viability after 48 hrs by SRB assay to Antiviral activity against acyclovir-sensitive Herpes simplex virus 1 KOS infected in African green monkey Vero cells assessed as inhibition of viral replication after 48 hrs by naphthol blue-black staining-based plaque reduction assay; format: toxicity; conditions: Vero cells infected with HSV-1 KOS, read-out: Ratio CC50/IC50
Outline: (§3)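 Selectivity index = CC50 in Vero cells (SRB, 48 h) divided by plaque-reduction IC50 for the same virus strain.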

Human alphaherpesvirus 2 [2] = assay: Antiviral activity against Herpes simplex virus 2-333 infected in African green monkey Vero cells assessed as inhibition of viral replication after 48 hrs by naphthol blue-black staining-based plaque reduction assay; format: functional, organism-based; conditions: Human alphaherpesvirus 2, 333, Vero
Outline: (§4)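 Vero cells in MEM with 10% FBS, 37 °C, 5% CO2. Confluent monolayers (2.5 × 10^5 cells/well) infected with about 100 PFU for 1 h at 37 °C. Non-cytotoxic concentrations were added after infection. Cells were then PBS-washed and overlaid with MEM plus 1.5% carboxymethylcellulose, with or without compound, for 48 h. Fixed, naphthol blue-black stained, plaques counted under a stereomicroscope. IC50 versus untreated controls by nonlinear regression; mean of three independent experiments.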

[3] = as §2, with “acyclovir-resistant” for “acyclovir-sensitive”, “29-R” for “KOS”; format: toxicity; conditions: Vero cells infected with HSV-1 29-R, read-out: Ratio CC50/IC50; outline: as §3
[4] = as §2, with “against” for “against acyclovir-sensitive”, “2-333” for “1 KOS”; format: toxicity; conditions: Vero cells infected with HSV-2 333, read-out: Ratio CC50/IC50; outline: as §3
NCI-H460 = assay: Cytotoxicity against human H460 cells assessed as inhibition of cell viability after 48 hrs by SRB assay; format: functional, cell-based; conditions: NCI-H460, 48 h; outline: as §1
Human alphaherpesvirus 1 [5] = assay: (§5) Antiviral activity against acyclovir-sensitive Herpes simplex virus 1 KOS infected in African green monkey Vero cells assessed as inhibition of viral replication after 48 hrs by naphthol blue-black staining-based plaque reduction assay; format: functional, organism-based; conditions: Human alphaherpesvirus 1, strain KOS; outline: as §4
[6] = Cytotoxicity against African green monkey Vero cells assessed as reduction in cell viability after 48 hrs by SRB assay; format: cell-based; conditions: chlorocebus sabaeus
Outline: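 Vero cells in MEM with 10% FBS, seeded at 2.5 × 10^4 cells/well. Exposed to a range of concentrations for 48 h at 37 °C, 5% CO2, then sulforhodamine B total-protein staining. CC50 is the concentration reducing viability by 50% versus untreated controls, from nonlinear regression; mean ± SD of three independent experiments.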

PC-3 = assay: Cytotoxicity against human PC3 cells assessed as inhibition of cell viability after 48 hrs by SRB assay; format: functional, cell-based; conditions: PC-3, 48 h; outline: as §1
MRC5 = assay: Cytotoxicity against human MRC5 cells assessed as inhibition of cell viability after 48 hrs by SRB assay; format: cell-based; conditions: MRC5, 48 h; outline: as §1
[7] = Inhibition of porcine cortex Na+/K+-ATPase alpha1/2/3 subunit using ATP as substrate preincubated for 30 mins followed by substrate addition and measured after 30 mins by malachite green reagent-based assay; set-up: species or system Sus scrofa
A549 = assay: Cytotoxicity against human A549 cells assessed as inhibition of cell viability after 48 hrs by SRB assay; format: functional, cell-based; conditions: A549, 48 h
[8] = Cytotoxicity against human HGF cells assessed as inhibition of cell viability after 48 hrs by SRB assay; format: cell-based; outline: as §1
Human alphaherpesvirus 1 [9] = assay: Antiviral activity against acyclovir-resistant Herpes simplex virus 1 29-R infected in African green monkey Vero cells assessed as inhibition of viral replication after 48 hrs by naphthol blue-black staining-based plaque reduction assay; format: functional, organism-based; conditions: Human alphaherpesvirus 1, 29-R, Vero, 48 h; read-out: IC50; outline: as §4
Human alphaherpesvirus 1 [10] = assay: as §5, with “Potency index, ratio of IC50 for acyclovir to IC50 for test compound for antiviral” for “Antiviral”; format: functional, strain KOS
Human alphaherpesvirus 2 [11] = assay: Potency index, ratio of IC50 for acyclovir to IC50 for test compound for antiviral activity against Herpes simplex virus 2-333 infected in African green monkey Vero cells assessed as inhibition of viral replication after 48 hrs by naphthol blue-black staining-based plaque reduction assay; format: functional

C[C@@H](O)[C@H](O)[C@@H](O)CCN[C@H]1CC[C@@]2(C)[C@H](CC[C@@H]3[C@@H]2CC[C@]2(C)[C@@H](C4=CC(=O)OC4)CC[C@]32O)C1
IC50 (LNCaP): 2460 nM | IC50 (HCT-8): 1250 nM | selectivity ratio at 48 h [1]: > 206 | IC50 (Human alphaherpesvirus 2 [2]): 1270 nM | selectivity ratio at 48 h [3]: > 92.9 | selectivity ratio at 48 h [4]: > 236 | IC50 (NCI-H460): 370 nM | IC50 (Human alphaherpesvirus 1 [5]): 1460 nM | CC50 at 48 h [6]: > 300 µM | IC50 (PC-3): 1220 nM | IC50 (MRC5): 550 nM | IC50 [7]: 2040 nM | IC50 (A549): 680 nM | IC50 [8]: 2550 nM | IC50 (Human alphaherpesvirus 1 [9]): 3230 nM

C[C@]12CC[C@H](NC(=O)CO)C[C@H]1CC[C@@H]1[C@@H]2CC[C@]2(C)[C@@H](C3=CC(=O)OC3)CC[C@]12O
IC50 (LNCaP): 810 nM | IC50 (HCT-8): 690 nM | selectivity ratio at 48 h [1]: > 1250 | Ratio IC50 (Human alphaherpesvirus 1 [10]): 6 | IC50 (Human alphaherpesvirus 2 [2]): 300 nM | selectivity ratio at 48 h [3]: > 1580 | selectivity ratio at 48 h [4]: > 1000 | IC50 (NCI-H460): 260 nM | IC50 (Human alphaherpesvirus 1 [5]): 240 nM | CC50 at 48 h [6]: > 300 µM | IC50 (PC-3): 420 nM | IC50 (MRC5): 250 nM | IC50 [7]: 843 nM | Ratio IC50 (Human alphaherpesvirus 2 [11]): 11 | IC50 [8]: 1670 nM | IC50 (Human alphaherpesvirus 1 [9]): 190 nM

C[C@]12CC[C@H](NC(=O)CNc3ccc(C#N)cc3)C[C@H]1CC[C@@H]1[C@@H]2CC[C@]2(C)[C@@H](C3=CC(=O)OC3)CC[C@]12O
IC50 (LNCaP): 2080 nM | IC50 (HCT-8): 1250 nM | selectivity ratio at 48 h [1]: > 500 | IC50 (Human alphaherpesvirus 2 [2]): 1000 nM | selectivity ratio at 48 h [3]: > 714 | selectivity ratio at 48 h [4]: > 300 | IC50 (NCI-H460): 250 nM | IC50 (Human alphaherpesvirus 1 [5]): 600 nM | CC50 at 48 h [6]: > 300 µM | IC50 (PC-3): 910 nM | IC50 (MRC5): 1060 nM | IC50 [7]: 4160 nM | IC50 (A549): 540 nM | IC50 [8]: 2090 nM | IC50 (Human alphaherpesvirus 1 [9]): 420 nM

C[C@]12CC[C@H](NC(=O)CNCCO)C[C@H]1CC[C@@H]1[C@@H]2CC[C@]2(C)[C@@H](C3=CC(=O)OC3)CC[C@]12O
IC50 (LNCaP): 130 nM | IC50 (HCT-8): 90 nM | selectivity ratio at 48 h [1]: > 1300 | Ratio IC50 (Human alphaherpesvirus 1 [10]): 6 | IC50 (Human alphaherpesvirus 2 [2]): 270 nM | selectivity ratio at 48 h [3]: > 1670 | selectivity ratio at 48 h [4]: > 1110 | IC50 (NCI-H460): 70 nM | IC50 (Human alphaherpesvirus 1 [5]): 230 nM | CC50 at 48 h [6]: > 300 µM | IC50 (PC-3): 180 nM | IC50 (MRC5): 130 nM | IC50 [7]: 1990 nM | Ratio IC50 (Human alphaherpesvirus 2 [11]): 12 | IC50 (A549): 190 nM | IC50 [8]: 660 nM | IC50 (Human alphaherpesvirus 1 [9]): 180 nM
